A selection: hits, their analogues and other compounds. The true share with any hit is near 5.2%.
AP complement: alternative pathway complement inhibition, orthogonal assay | inhibition, % at 5 µM | actives 0.08% (n = 62,000) | Human serum alternative complement pathway, LPS-coated ELISA, C3 deposition; tested in compound mixtures;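 active = inhibition above 30% in each of the two pooled mixtures holding the compound, so the lower value exceeds 30%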;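 note: 0% = serum in Mg-EGTA without compound and 100% = EDTA serum blank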
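Assay system: human serum alternative complement pathway, C3 deposition on LPS-coated wells; Dosing: 5 µM per compound in ten-compound mixtures; Detection: Anti-C3 ELISA, OD 450 nm; Buffer or medium: Mg2+-EGTA GVB++ buffer containing human serum at 1:15 dilution; Timing: 1 h at 37 °C; Replication: two different pools per compound.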
Ecoli WT expand: growth inhibitors of E. coli BW25113 wild type; growth inhibition, % at 100 µM; actives 0.15% (n = 98,000); AID 710; OD600 absorbance;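 active = growth inhibition above about 50% at one test dose, limit read from the data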;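 note: growth measured after 20 h incubation at 37 °C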
M1 ag: activates the M1 muscarinic receptor; CHO-M1 cells, Fluo-4 calcium fluorescence, agonist mode; active compounds read high; B-score at 10 µM; actives 3% (n = 64,000);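 active = fluorescence rise, raw or as B-score row- and column-corrected plate score, outside the 99.7% band of its plate's samples, either direction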
M1 antag: M1 muscarinic receptor (rat) antagonism; P08482; CHO-M1 cells, Fluo-4 calcium, ACh EC80 antagonist mode; active compounds read low; B-score at 10 µM; actives 3.4% (n = 64,000); AID 628;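 active = calcium fluorescence response, raw or row-and-column corrected B-score, differing from the plate sample mean either way at a set confidence level, mostly lower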
Ecoli tolC: blocks growth of E. coli BW25113 tolC mutant; actives 2.2% (n = 65,000); OD615; growth inhibition, % at 10 µM (by protocol);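 active = growth inhibition at or above a cutoff equal to the mean over every tested compound plus 3 SD, cut at about 60% in these data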;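 note: growth measured after 20 h incubation at 37 °C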
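System: E. coli ΔtolC::kan strain BW25113; Buffer or medium: LB broth supplemented with 50 µg/mL kanamycin; Compound: 10 µM final, single dose; Incubation: bacterial growth with compound for 20 h at 37 °C; Signal: A615 absorbance measurement; Evaluation: growth inhibition in percent.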
WNV NS2B-NS3 inh: WNV NS2B-NS3 proteinase inhibition; P06935; z-score (test concentration not listed); WNV NS2B-NS3 protease, fluorogenic substrate Ex360/Em465; active compounds read low; actives 0.18% (n = 65,000); AID 577; in the data active = z-score below about -3
M1 agonist conf: confirmation of rat M1 muscarinic receptor agonists; shares compounds with M1 ag; CHO-M1 cells, Fluo-4 calcium fluorescence, agonist mode; actives lie on both sides; fluorescence change (max-min) at 10 µM; actives 19% (n = 1,700);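 active = fluorescence change differs from the solvent-only DMSO control mean at a set confidence level in both duplicate runs; inconclusive = differs from solvent-only control mean in just one of two runs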;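 note: an EC20 dose of acetylcholine follows compound addition during the same imaging run; raw fluorescence intensity difference in instrument units with no normalization to controls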
M4 agonist ctr: activates rat M4 receptor in counter-screen for M1 agonists | shares compounds with M1 ag | CHO M4/Gqi5 cells, Fluo-4 calcium fluorescence, agonist mode; actives lie on both sides | fluorescence change (max-min) at 10 µM | actives 9% (n = 1,700) | AID 1741;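 active = fluorescence change differing from the plate's solvent-only control wells at 99.7% confidence in both duplicates, whether higher or lower; inconclusive = differs from solvent controls in only one of two duplicates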
Target sequence (P08485 whole entry, looked up): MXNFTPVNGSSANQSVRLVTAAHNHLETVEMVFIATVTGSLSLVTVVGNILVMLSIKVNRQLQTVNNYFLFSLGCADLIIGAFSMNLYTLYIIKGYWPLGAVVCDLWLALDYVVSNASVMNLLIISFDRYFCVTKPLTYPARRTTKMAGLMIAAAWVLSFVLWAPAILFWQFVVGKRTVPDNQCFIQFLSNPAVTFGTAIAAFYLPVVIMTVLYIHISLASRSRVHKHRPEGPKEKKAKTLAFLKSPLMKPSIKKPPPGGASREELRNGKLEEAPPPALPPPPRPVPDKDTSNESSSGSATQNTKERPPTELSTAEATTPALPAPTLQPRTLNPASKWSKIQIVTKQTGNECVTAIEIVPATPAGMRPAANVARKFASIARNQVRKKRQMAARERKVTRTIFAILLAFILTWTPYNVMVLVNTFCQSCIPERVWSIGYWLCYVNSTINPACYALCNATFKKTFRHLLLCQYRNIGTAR
* marks the source's active call; other numbers are inactive results; u = inconclusive; x = no result given.

SMILES	AP complement	Ecoli WT expand	M1 ag	M1 antag	Ecoli tolC	WNV NS2B-NS3 inh	M1 agonist conf	M4 agonist ctr
COc1ccc(OC)c(S(=O)(=O)N2CCC(C(=O)NCC3CCCO3)CC2)c1 (stereo not given)	-4.3	-3.0	0.325	0.22	-12.0	1.41	x	x
COc1ccccc1N1CCN(CC(O)c2ccc3cc[nH]c3c2)CC1 (stereo not given)	-0.2	6.0	-1.42	0.0607	8.1	-0.51	x	x
O=c1c(-c2nc3ccccc3o2)c2oc3ccccc3n2c2ccccc12	3.7	-3.0	11.7*	-4.66*	97.9*	-0.23	u	-70.3
COc1ccc(CCNC(=O)COC(=O)c2ccco2)cc1OC	-21.0	-2.0	0.056	-0.741	-4.3	0.49	x	x
Nc1c(S(=O)(=O)c2ccccc2)c2nc3ccccc3nc2n1Cc1ccco1	9.9	-9.0	2.85*	0.0576	28.5	0.42	23.7	-40.1
Cc1c(NC(=O)c2ccc(COc3ccc4ccccc4c3)o2)c(=O)n(-c2ccccc2)n1C	-1.6	x	-2.82*	0.0263	34.2	-1.02	-14.1	-52.3
N#CCN1CCN(CCC(=O)Nc2ccc(OCc3ccccc3)cc2)CC1	x	5.0	x	x	x	x	x	x
COCCNC(=O)c1ccccc1NC(=O)C1COc2ccccc2O1 (stereo not given)	-5.4	-1.0	5.65*	-0.286	-1.1	0.00472	-29.4*	-120*
CCCCNC(=O)C(C#N)c1nc2ccccc2nc1N1CCCC1 (stereo not given)	-3.5	-1.0	53.7*	-1.78	-11.8	-0.92	856*	750*
CCCCCCc1cc2cc(C(=O)NC)c(=N)oc2cc1O	x	10.0	401*	-14.6*	14.6	0.78	3193*	2756*
O=C(CSc1ncn[nH]1)Nc1nc(-c2ccccc2)cs1	x	8.0	x	x	x	x	x	x
COc1ccc(CCNC(=O)c2ccc3nc(-c4ccco4)c(-c4ccco4)nc3c2)cc1OC	2.2	-12.0	8.51*	-1.04	27.3	-1.52	-1.94	-18.6
COC(=O)c1cc(OC)c(OC)cc1NC(=S)N1CCN(c2ccccc2)CC1	x	-17.0	x	x	x	x	x	x
COC(=O)CNc1c(-c2ccccn2)nc2ccc(Br)cn12	0.0	5.0	5.07*	0.501	5.8	0.95	26.9	-31.6
O=C(CSc1nc2ccccc2c(=O)n1Cc1ccco1)N1CCCCCC1	3.8	-15.0	2.05*	-1.06	4.4	-1.08	u	-61.8
CCNc1cccc2c1C(=O)N(C)C2=O	6.9	6.0	179*	-0.688	-7.6	0.37	928*	935*
CN1CCN(c2nc(-c3cccs3)cc(C(F)(F)F)n2)CC1	4.1	9.0	3.1*	-18*	5.7	0.27	u	u
CN1C(=O)CSc2ccc(NC(=O)N3CCc4ccccc43)cc21	2.6	-4.0	2.82*	-0.665	32.5	-0.58	-23.7	-47.6
COCCCn1c(=NC(=O)c2ccncc2)c(C#N)cc2c(=O)n3cccc(C)c3nc21	18.6	4.0	129*	-1.04	19.2	4.04	469*	363*
CCCCOC(=O)Nc1ccc(C(=O)OC)cc1	5.0	-6.0	-0.0645	-0.667	-16.2	-1.21	x	x
Cc1cc(C(=O)NC(C)c2ccncc2)cs1 (stereo not given)	6.7	-2.0	0.666	0.352	4.2	-0.25	x	x
CCCN1CC=C2C(C#N)=C(N)C(C#N)(C#N)C(c3cccc(OC)c3OC)C2C1 (stereo not given)	16.0	6.0	89.4*	-0.899	7.2	-0.53	666*	628*
CSc1nc2[nH]c3c(c2c2ncnn12)CCCC3	x	-2.0	8.11*	-0.175	5.9	0.37	u	-68.2
CCCCCCOC(=O)C(C#N)c1nc2ccccc2nc1N1CCN(C)CC1 (stereo not given)	3.7	17.0	5.07*	1.95*	100.0*	-0.62	-13.5	u
COCCNC(=O)COC(=O)/C=C/c1c(C)nn(Cc2ccc(Cl)cc2Cl)c1Cl	x	-5.0	x	x	x	x	x	x
SMILES	AP complement	Ecoli WT expand	M1 ag	M1 antag	Ecoli tolC	WNV NS2B-NS3 inh	M1 agonist conf	M4 agonist ctr
COc1ccc(C2=NO[C@@H]3C(=O)N(C4CCCCC4)C(=O)[C@H]23)cc1OC	-0.5	-2.0	18.4*	0.041	-8.9	0.05	-10.1	-28.4
Cc1cc(C)c2ccc(C)[n+]([O-])c2c1O	-6.8	11.0	-0.303	0.908	4.4	-0.12	x	x
COc1cccc(CNc2ccc(N3CCCCC3)cc2)c1OC	10.0	4.0	-0.0174	-1.1	8.2	-1.43	x	x
O=C(CSc1nnc(Cn2c(=O)sc3ccccc32)n1-c1ccccc1)Nc1nccs1	-2.6	6.0	0.221	-0.391	-1.6	0.16	x	x
CN1CCN(c2nc(-c3ccccc3)cc(C(F)(F)F)n2)CC1	x	26.0	x	x	x	x	x	x
CN1CCCC(OC(=O)c2cc(Cl)ccc2Cl)C1 (stereo not given)	-18.6	1.0	0.402	-1.25	1.3	0.45	x	x
Cn1c(N2CCN(c3ccccn3)CC2)nc2c1c(=O)n(Cc1ccccc1Cl)c(=O)n2C	x	x	-0.0397	0.855	12.1	-0.33	x	x
COc1cccc(C2=CC(c3ccc(N(C)C)cc3)n3ncnc3N2)c1 (stereo not given)	3.1	1.0	2.2*	-0.316	27.2	-0.87	-4.98	-40.1
CC1Cc2ccccc2N1C(=O)CSc1nnc(Cc2ccccc2)n1CCc1ccccc1 (stereo not given)	x	-20.0	x	x	x	x	x	x
COc1ccc(NS(=O)(=O)c2ccc(S(=O)(=O)N3CCCC3)cc2)cc1Cl	x	9.0	x	x	x	x	x	x
CCn1c(C(=O)N2CCCC(C(=O)O)C2)cc2sccc21 (stereo not given)	-4.7	x	0.212	0.939	-13.6	-0.3	x	x
CCOc1ncccc1C(=O)Nc1cccc(C(=O)Nc2cccc(S(=O)(=O)CCO)c2)c1	0.3	-2.0	10.2*	-0.578	4.0	0.42	-12.7	-19.8
Cc1ccc(CNC(=O)C2CCCCC2C(=O)O)cc1 (stereo not given)	13.2	-13.0	0.435	0.707	-3.7	0.44	x	x
O=C(CCCCCn1c(=S)[nH]c2cc3c(cc2c1=O)OCO3)N1CCN(C2CCCCC2)CC1	3.8	-8.0	2.08*	-5.08*	0.5	0.03	-23.4	u
CC(C)Oc1cccc(C(=O)Nc2ccccc2N2CCOCC2)c1	23.8	-1.0	0.015	-0.0406	7.2	-0.22	x	x
CCn1c(SCC(=O)Nc2nc3ccccc3s2)nc2c(c1=O)SC(C)C2 (stereo not given)	7.2	-26.0	2.3*	-1.13	25.6	-1.08	u	-69.9
COc1ccc(C2C(C(=O)N3CCN(c4ccccc4F)CC3)c3ccccc3C(=O)N2C)cc1 (stereo not given)	4.8	-2.0	4.93*	0.0846	16.1	x	u	u

Source: PubChem (several laboratories)
